# How the values were obtained:
# Conditions in all cases: stereoisomer not certain
# [1] = target: T1, UniProt B2RVX8
# T1 sequence (whole entry): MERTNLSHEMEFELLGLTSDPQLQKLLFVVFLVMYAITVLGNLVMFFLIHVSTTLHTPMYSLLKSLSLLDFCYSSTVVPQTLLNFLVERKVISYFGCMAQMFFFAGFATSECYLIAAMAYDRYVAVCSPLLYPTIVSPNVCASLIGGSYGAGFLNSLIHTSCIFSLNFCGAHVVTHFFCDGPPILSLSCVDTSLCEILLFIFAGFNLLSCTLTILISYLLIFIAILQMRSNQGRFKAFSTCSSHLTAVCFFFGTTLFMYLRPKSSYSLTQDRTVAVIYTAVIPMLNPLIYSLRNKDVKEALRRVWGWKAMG
# Procedure, shortened: (§1)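 Transient luciferase assays in mammalian cell lines were common, though methods varied by source. The values come from published papers and their supplementary material, with extra details from the original authors when needed. Responsive refers to a measured signal the original authors judged statistically different from baseline, and non-responsive (inactive) to the remainder.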
# [2] = target: T2, UniProt E9PVX1
# T2 sequence (whole entry): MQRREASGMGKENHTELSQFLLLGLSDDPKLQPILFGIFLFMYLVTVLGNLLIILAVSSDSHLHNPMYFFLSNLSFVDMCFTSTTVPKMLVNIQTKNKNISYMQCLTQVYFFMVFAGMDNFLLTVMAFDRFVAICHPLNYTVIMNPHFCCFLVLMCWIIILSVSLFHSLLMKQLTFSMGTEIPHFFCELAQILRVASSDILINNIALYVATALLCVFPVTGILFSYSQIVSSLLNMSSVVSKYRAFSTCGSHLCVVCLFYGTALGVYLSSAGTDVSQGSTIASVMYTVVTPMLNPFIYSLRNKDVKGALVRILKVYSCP
# Procedure, shortened: as §1
# [3] = target: T3, UniProt E9PZ66
# T3 sequence (whole entry): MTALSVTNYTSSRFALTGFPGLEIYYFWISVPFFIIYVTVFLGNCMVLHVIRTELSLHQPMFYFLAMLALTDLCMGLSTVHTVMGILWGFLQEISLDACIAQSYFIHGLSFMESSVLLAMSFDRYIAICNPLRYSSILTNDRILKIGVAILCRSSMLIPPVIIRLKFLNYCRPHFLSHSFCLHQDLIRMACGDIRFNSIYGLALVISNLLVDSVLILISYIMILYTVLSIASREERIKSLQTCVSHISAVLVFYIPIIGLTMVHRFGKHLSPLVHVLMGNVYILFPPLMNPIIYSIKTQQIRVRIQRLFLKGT
# Procedure, shortened: as §1
# [4] = target: T4, UniProt E9Q4X7
# T4 sequence (whole entry): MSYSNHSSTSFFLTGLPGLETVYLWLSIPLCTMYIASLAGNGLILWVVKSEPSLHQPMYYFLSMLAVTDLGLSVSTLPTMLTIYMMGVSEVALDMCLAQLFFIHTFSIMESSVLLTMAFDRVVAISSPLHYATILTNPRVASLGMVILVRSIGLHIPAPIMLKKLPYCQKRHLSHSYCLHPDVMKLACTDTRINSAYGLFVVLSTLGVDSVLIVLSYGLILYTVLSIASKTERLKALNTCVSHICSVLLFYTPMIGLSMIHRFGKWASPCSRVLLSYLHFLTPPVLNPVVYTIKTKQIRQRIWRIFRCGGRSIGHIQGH
# Procedure, shortened: as §1
# [5] = target: T5, UniProt E9Q546
# T5 sequence (whole entry): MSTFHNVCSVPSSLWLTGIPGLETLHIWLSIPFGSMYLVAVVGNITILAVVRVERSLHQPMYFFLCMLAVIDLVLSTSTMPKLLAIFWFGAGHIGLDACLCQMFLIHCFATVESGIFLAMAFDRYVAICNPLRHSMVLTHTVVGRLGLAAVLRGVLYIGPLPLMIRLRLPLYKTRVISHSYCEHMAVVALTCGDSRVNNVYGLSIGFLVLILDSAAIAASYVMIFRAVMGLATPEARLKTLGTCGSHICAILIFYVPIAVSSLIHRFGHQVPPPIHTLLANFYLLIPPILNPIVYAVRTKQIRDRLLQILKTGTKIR
# Procedure, shortened: as §1
# [6] = target: T6, UniProt E9Q6Z7
# T6 sequence (whole entry): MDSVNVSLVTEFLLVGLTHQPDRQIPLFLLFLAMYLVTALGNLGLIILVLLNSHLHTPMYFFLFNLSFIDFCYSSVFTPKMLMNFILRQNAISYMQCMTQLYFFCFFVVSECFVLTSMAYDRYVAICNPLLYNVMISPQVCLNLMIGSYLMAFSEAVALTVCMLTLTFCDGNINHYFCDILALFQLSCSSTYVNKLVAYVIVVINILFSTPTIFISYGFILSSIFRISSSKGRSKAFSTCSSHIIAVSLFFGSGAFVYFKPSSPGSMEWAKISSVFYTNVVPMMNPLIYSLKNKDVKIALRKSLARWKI
# Procedure, shortened: as §1
# [7] = target: T7, UniProt K7N609
# T7 sequence (whole entry): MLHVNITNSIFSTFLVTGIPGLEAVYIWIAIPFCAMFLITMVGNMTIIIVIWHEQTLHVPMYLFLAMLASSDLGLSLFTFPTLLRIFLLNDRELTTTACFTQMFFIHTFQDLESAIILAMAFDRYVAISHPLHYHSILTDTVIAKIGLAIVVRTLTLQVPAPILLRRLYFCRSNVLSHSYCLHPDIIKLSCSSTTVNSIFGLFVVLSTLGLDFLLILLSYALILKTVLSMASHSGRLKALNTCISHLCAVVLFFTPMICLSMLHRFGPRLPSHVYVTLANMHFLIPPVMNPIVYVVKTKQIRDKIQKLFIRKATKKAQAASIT
# Procedure, shortened: as §1
# [8] = target: T8, UniProt L7MU75
# T8 sequence (whole entry): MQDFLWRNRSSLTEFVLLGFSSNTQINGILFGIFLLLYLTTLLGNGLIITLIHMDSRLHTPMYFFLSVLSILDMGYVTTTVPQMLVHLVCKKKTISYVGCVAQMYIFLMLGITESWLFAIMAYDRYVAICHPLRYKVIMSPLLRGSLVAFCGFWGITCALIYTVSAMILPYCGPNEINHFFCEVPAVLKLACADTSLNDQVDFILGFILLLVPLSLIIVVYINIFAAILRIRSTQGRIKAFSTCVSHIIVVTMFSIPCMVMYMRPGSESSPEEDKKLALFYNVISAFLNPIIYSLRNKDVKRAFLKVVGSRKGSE
# Procedure, shortened: as §1
# [9] = target: T9, UniProt L7N210
# T9 sequence (whole entry): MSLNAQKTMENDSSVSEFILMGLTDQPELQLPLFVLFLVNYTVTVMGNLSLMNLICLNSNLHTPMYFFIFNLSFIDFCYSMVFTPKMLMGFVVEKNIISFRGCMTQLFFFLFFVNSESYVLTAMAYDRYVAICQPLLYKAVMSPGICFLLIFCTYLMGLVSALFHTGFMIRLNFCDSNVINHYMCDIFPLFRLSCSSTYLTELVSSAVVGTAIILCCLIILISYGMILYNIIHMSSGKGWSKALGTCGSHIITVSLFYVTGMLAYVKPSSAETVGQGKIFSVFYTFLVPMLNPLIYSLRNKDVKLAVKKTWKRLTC
# Procedure, shortened: as §1
# [10] = target: T10, UniProt Q3KPB0
# T10 sequence (whole entry): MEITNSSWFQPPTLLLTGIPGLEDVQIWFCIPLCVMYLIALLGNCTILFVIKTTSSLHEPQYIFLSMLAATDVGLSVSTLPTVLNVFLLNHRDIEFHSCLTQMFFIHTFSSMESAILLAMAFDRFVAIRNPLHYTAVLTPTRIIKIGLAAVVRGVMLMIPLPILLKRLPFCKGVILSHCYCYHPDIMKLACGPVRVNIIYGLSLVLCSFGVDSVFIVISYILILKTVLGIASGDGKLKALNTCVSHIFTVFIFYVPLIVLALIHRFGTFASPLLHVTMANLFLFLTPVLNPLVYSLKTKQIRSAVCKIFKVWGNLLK
# Procedure, shortened: as §1
# [11] = target: T11, UniProt Q3U0P3
# T11 sequence (whole entry): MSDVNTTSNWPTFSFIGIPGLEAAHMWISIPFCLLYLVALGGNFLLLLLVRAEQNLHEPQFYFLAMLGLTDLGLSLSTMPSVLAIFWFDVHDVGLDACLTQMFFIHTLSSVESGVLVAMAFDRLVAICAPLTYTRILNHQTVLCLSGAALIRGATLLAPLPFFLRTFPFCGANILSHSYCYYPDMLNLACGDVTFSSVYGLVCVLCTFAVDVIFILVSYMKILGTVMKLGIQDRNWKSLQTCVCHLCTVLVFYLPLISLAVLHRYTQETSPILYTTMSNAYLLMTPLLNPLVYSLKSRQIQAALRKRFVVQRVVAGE
# Procedure, shortened: as §1
# [12] = target: T12, UniProt Q7TQU8
# T12 sequence (whole entry): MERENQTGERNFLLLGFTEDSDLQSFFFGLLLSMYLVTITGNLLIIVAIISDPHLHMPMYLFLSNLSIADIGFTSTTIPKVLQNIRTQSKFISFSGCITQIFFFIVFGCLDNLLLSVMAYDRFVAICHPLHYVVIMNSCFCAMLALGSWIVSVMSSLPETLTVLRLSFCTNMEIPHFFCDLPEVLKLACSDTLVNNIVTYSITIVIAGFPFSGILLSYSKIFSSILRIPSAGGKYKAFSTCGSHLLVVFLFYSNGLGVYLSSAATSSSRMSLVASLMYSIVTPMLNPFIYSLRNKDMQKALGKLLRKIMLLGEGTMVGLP
# Procedure, shortened: as §1
# [13] = target: T13, UniProt Q7TQV4
# T13 sequence (whole entry): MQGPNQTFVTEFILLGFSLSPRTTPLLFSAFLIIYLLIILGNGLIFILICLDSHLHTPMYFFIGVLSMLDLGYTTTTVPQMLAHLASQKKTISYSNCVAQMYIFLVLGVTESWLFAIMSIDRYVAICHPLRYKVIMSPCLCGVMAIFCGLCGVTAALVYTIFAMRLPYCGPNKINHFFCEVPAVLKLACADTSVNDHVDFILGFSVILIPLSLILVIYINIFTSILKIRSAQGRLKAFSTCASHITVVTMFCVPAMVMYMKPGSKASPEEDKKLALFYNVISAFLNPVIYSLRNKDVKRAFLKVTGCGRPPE
# Procedure, shortened: as §1
# [14] = target: T14, UniProt Q7TR71
# T14 sequence (whole entry): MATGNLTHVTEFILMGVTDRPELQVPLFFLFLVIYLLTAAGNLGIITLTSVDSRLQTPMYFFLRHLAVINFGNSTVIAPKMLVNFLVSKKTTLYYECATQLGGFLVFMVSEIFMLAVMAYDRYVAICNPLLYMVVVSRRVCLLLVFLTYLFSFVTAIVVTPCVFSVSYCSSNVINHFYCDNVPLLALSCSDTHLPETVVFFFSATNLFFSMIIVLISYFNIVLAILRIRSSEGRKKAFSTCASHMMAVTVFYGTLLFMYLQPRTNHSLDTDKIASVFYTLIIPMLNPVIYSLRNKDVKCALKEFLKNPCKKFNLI
# Procedure, shortened: as §1
# [15] = target: T15, UniProt Q7TR79
# T15 sequence (whole entry): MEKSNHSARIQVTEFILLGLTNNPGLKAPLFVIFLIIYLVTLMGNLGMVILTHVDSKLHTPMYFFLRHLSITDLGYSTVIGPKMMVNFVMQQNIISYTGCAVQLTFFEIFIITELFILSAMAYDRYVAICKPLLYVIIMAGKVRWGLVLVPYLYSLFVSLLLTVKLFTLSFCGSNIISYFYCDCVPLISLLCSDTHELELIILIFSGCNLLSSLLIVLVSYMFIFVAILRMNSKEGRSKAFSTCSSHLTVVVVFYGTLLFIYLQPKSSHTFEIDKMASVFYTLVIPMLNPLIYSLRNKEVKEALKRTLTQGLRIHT
# Procedure, shortened: as §1
# [16] = target: T16, UniProt Q7TRA3
# T16 sequence (whole entry): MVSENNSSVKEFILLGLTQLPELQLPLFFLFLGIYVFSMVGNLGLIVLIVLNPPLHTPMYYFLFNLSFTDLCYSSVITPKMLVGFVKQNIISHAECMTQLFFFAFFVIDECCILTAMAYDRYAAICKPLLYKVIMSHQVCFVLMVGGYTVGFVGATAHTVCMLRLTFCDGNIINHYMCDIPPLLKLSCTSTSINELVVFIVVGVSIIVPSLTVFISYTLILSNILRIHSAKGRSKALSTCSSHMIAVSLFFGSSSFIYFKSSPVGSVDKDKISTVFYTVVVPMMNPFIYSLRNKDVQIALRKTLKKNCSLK
# Procedure, shortened: as §1
# [17] = target: T17, UniProt Q7TRE4
# T17 sequence (whole entry): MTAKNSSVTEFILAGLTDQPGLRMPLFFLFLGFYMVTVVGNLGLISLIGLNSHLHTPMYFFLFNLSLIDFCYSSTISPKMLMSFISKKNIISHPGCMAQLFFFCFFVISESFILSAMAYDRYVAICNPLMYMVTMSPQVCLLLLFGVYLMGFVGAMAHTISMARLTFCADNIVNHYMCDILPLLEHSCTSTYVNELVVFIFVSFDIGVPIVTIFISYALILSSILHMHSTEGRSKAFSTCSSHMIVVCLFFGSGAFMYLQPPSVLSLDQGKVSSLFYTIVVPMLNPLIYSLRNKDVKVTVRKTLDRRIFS
# Procedure, shortened: as §1
# [18] = target: T18, UniProt E9Q9Z6
# T18 sequence (whole entry): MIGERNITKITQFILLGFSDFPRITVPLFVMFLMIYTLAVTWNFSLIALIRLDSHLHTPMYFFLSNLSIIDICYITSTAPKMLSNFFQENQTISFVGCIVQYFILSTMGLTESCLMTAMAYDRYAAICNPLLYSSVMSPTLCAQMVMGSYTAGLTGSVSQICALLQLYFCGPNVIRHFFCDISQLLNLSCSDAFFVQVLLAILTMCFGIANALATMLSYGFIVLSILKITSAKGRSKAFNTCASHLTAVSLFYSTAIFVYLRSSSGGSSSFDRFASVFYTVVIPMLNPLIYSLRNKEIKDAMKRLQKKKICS
# Procedure, shortened: as §1
# 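Also: active if original authors judged signal statistically different from baseline.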
SMILES,odorant receptor agonist call [1],odorant receptor agonist call [2],odorant receptor agonist call [3],odorant receptor agonist call [4],odorant receptor agonist call [5],odorant receptor agonist call [6],odorant receptor agonist call [7],odorant receptor agonist call [8],odorant receptor agonist call [9],odorant receptor agonist call [10],odorant receptor agonist call [11],odorant receptor agonist call [12],odorant receptor agonist call [13],odorant receptor agonist call [14],odorant receptor agonist call [15],odorant receptor agonist call [16],odorant receptor agonist call [17],odorant receptor agonist call [18]
O=c1cc(O)c2ccccc2o1,inactive,inactive,inactive,inactive,inactive,inactive,inactive,inactive,inactive,inactive,inactive,inactive,inactive,inactive,inactive,inactive,inactive,–
CC(=O)c1cc(C(C)(C)C)cc2c1CCC2(C)C,–,–,–,–,–,–,–,–,–,–,–,–,–,–,–,–,–,inactive
CCC1CCC(=O)O1 (configuration not stated),inactive,–,–,–,inactive,–,inactive,inactive,inactive,–,–,–,active,active,–,inactive,inactive,–
